ChEMBL document CHEMBL4130343, “Design, synthesis, and evaluation of benzofuran derivatives as novel anti-pancreatic carcinoma agents via interfering the hypoxia environment by targeting HIF-1α pathway” (Eur J Med Chem, 2017)
Converted amounts (≈) assume the structure as drawn. The source made the active and inactive calls. The rule behind the calls is not given here.

How the values were obtained:
BXPC-3 = experiment: Antiproliferative activity against human BxPC3 cells after 48 hrs by MTT assay; type: functional, cell-based; settings: BXPC-3, 48 h
Outline: (§1)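 Cells were seeded at 5×10^5 cells/mL overnight and exposed to graded compound concentrations for 48 h. MTT (5 mg/mL stock) was added for 4 h at 37 °C, and formazan was dissolved in DMSO. Absorbance was read at 570 nm. IC₅₀ was fitted from the curves; values are mean ± SD, n = 3.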

HUVEC [1] = experiment: Antimigratory activity against HUVEC at 1 uM by wound-healing assay; type: functional, cell-based; settings: Homo sapiens, TDE = time-dependent effect
Outline: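 HUVEC monolayers at 90% confluence were switched to serum-free medium and scratched with a pipette tip. Compound was added under hypoxia (1% O₂, 94% N₂, 5% CO₂, 37 °C) in the presence of PANC-1 conditioned medium. Wound closure was imaged by inverted-phase microscope at 12 h and 24 h.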

[2] = AUC (0 to t) in rat at 10 mg/kg, ip after 0.083 to 24 hrs by LC-MS/MS method; type: ADME, organism-based; set-up: dose 10 mg/kg, time 0.083-24 hr, route intraperitoneal; settings: in vivo
Mus musculus [3] = experiment: Downregulation of VEGF expression in human PANC1 cells xenografted in nude mouse at 15 to 60 mg/kg, ip administered every 2 days for 21 days by immunohistochemical method; type: functional, organism-based
Outline: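 Tumors came from the PANC-1 nude-mouse xenografts dosed at 15, 30 or 60 mg/kg i.p. every two days for 21 days. Tumor sections were stained immunohistochemically with antibodies against CD31, HIF-1α and VEGF.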

[4] = Effective permeability of the compound at pH 7.4 by PAMPA; type: ADME; settings: read-out: Peff
Outline: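 Effective permeability was measured by double-sink PAMPA on a pION PAMPA Explorer.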

PANC-1 [5] = experiment: Antitumor activity against human PANC1 cells xenografted in nude mouse assessed as inhibition of tumor weight at 30 mg/kg, ip administered every 2 days for 21 days relative to vehicle-treated control; type: functional; settings: PANC-1, ip
Outline: (§2)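 Female nude mice received 1×10^7 PANC-1 cells subcutaneously in the right flank. After 4 weeks, mice bearing tumors averaging 100 mm³ were randomized into five groups. Dosing was 15, 30 or 60 mg/kg i.p. every two days for 21 days. Tumor volume = width² × length/2; tumors were weighed at sacrifice, and body weight was monitored.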

PANC-1 [6] = experiment: Induction of apoptosis in human PANC1 assessed as increase in cleaved caspase-9 levels at 0.1 to 1 uM after 24 hrs by Western blot method; type: functional, cell-based
Outline: (§3)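 PANC-1 cells were treated with graded compound concentrations for 24 h, then lysed. Proteins were separated by SDS-PAGE and blotted to PVDF. Blots were probed for PARP, cleaved PARP, caspase-3, cleaved caspase-3, caspase-9 and cleaved caspase-9, with GAPDH as loading control, and read by infrared imaging. Bands were quantified by densitometry as ratios normalized to GAPDH.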

[7] = Intrinsic aqueous solubility of the compound; type: physicochemical; settings: read-out: Intrinsic_solubility
Outline: (§4)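 Intrinsic aqueous solubility and log D at pH 7.4 were measured on a pION Gemini Profiler.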

HCT-116 = experiment: Antiproliferative activity against p53-deficient human HCT116 cells after 48 hrs by MTT assay; type: functional, cell-based; settings: HCT-116, 48 h; outline: as §1
[8] = Plasma concentration in rat at 10 mg/kg, ip after 36 hrs by LC-MS/MS method; type: ADME, organism-based
Outline: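 Rats, n = 6 per group, each given a single 10 mg/kg dose. Blood was collected into heparinized tubes and centrifuged at 4 °C and 8000 rpm for 5 min. Plasma was analysed by LC–MS/MS.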

[9] = Distribution co-efficient, log D of the compound at pH 7.4; type: physicochemical; settings: buffer; outline: as §4
PANC-1 [10] = experiment: Induction of apoptosis in human PANC1 cells assessed as late apoptotic cells at 1 uM after 24 hrs by annexin V/propidium iodide staining-based flow cytometric method (reference value: 2.65%); type: functional
PANC-1 [11] = experiment: Induction of apoptosis in human PANC1 cells assessed as late apoptotic cells at 0.1 uM after 24 hrs by annexin V/propidium iodide staining-based flow cytometric method (reference value: 2.65%); type: functional
PANC-1 [12] = experiment: Induction of apoptosis in human PANC1 cells assessed as dead cells at 0.1 uM after 24 hrs by annexin V/propidium iodide staining-based flow cytometric method (reference value: 0.60%); type: functional
PANC-1 [13] = experiment: Induction of apoptosis in human PANC1 assessed as decrease in caspase-3 levels at 0.1 to 1 uM after 24 hrs by Western blot method; type: functional, cell-based; outline: as §3
HUVEC [14] = experiment: Antiangiogenic activity in HUVEC assessed as inhibition of tube formation under hypoxia condition at 0.625 to 2.5 uM after 6 hrs by inverted microscopic method; settings: Homo sapiens
[15] = Cmax in rat at 10 mg/kg, po after 0.083 to 24 hrs by LC-MS/MS method; type: ADME, organism-based; set-up: dose 10 mg/kg, route oral; settings: in vivo
PANC-1 [16] = experiment: Antitumor activity against human PANC1 cells xenografted in nude mouse assessed as inhibition of tumor weight at 60 mg/kg, ip administered every 2 days for 21 days relative to vehicle-treated control; type: functional; settings: PANC-1, ip; outline: as §2
[17] = Half life in rat at 10 mg/kg, iv after 0.083 to 24 hrs by LC-MS/MS method; type: ADME, organism-based; settings: in vivo
MCF7 = experiment: Antiproliferative activity against human MCF7 cells after 48 hrs by MTT assay; type: functional, cell-based; settings: MCF7, 48 h; outline: as §1
PANC-1 [18] = experiment: Induction of apoptosis in human PANC1 cells assessed as dead cells at 2 uM after 24 hrs by annexin V/propidium iodide staining-based flow cytometric method (reference value: 0.60%); type: functional
Mus musculus [19] = experiment: Toxicity in nude mouse xenografted with human PANC1 cells assessed as effect on quality of life at 15 to 60 mg/kg, ip administered every 2 days for 21 days measured during compound dosing; type: organism-based; settings: in vivo
Outline: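 Female nude mice were implanted s.c. in the right flank with 1×10^7 PANC-1 cells. After 4 weeks, mice with tumours averaging 100 mm³ were randomized into five groups. They were dosed i.p. at 15, 30 or 60 mg/kg every two days for 21 days and monitored for toxicity, tumour growth and body weight.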

PANC-1 [20] = experiment: Induction of apoptosis in human PANC1 assessed as increase in cleaved caspase-3 levels at 0.1 to 1 uM after 24 hrs by Western blot method; type: functional, cell-based; outline: as §3
[21] = Cmax in rat at 10 mg/kg, ip after 0.083 to 24 hrs by LC-MS/MS method; type: ADME, organism-based; set-up: dose 10 mg/kg, route intraperitoneal; settings: in vivo
PANC-1 [22] = experiment: Antiproliferative activity against human PANC1 cells after 48 hrs by MTT assay; type: functional, cell-based; settings: PANC-1, 48 h; outline: as §1
PANC-1 [23] = experiment: Induction of apoptosis in human PANC1 cells assessed as early apoptotic cells at 1 uM after 24 hrs by annexin V/propidium iodide staining-based flow cytometric method (reference value: 7.25%); type: functional
PANC-1 [24] = experiment: Induction of apoptosis in human PANC1 cells assessed as viable cells at 1 uM after 24 hrs by annexin V/propidium iodide staining-based flow cytometric method (reference value: 89.5%); type: functional; settings: PANC-1, 24 h, read-out: Activity
[25] = target: Hypoxia-inducible factor 1-alpha (Homo sapiens) (UniProt Q16665); experiment: Inhibition of HIF-1alpha in human PANC1 cells assessed as downregulation of VEGF mRNA levels under hypoxia condition after 24 hrs by qRT-PCR method; type: cell-based
Outline: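 PANC-1 cells were exposed to hypoxia (1% O₂, 94% N₂, 5% CO₂, 37 °C) for 24 h with compound treatment. VEGF mRNA was measured by real-time qRT-PCR.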

Chain of Hypoxia-inducible factor 1-alpha (Homo sapiens) (Q16665 whole entry, looked up): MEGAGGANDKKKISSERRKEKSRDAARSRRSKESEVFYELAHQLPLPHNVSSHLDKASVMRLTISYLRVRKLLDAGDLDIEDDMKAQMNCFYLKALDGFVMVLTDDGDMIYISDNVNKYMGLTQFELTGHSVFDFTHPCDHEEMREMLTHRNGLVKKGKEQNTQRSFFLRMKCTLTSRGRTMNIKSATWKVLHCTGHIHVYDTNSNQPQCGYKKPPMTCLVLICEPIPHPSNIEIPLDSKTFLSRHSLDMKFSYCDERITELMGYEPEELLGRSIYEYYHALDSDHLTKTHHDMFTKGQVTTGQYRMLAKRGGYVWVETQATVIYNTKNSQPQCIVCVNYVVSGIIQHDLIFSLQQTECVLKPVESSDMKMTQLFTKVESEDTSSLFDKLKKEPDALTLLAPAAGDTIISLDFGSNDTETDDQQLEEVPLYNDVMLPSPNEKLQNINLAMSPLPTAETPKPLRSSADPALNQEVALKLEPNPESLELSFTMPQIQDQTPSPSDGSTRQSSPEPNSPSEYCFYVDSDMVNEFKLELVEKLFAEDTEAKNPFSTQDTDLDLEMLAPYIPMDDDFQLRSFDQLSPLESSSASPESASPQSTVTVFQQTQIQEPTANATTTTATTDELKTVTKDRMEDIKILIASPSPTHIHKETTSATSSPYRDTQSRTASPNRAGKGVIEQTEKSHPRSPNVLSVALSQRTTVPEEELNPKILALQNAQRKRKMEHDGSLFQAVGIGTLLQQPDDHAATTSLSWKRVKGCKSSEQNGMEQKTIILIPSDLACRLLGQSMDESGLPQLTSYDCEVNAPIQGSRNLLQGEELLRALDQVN

Question: Which IC50 (BXPC-3) does the source give for `Cc1c(C(=O)NC2CCN(C)CC2)oc2ccc(N(Cc3ccc(Br)cc3)S(=O)(=O)c3ccc(Br)cc3)cc12` here?
Answer: 650 nM

Question: What about the inhibition (HUVEC [1]) of the same compound?
Answer: Tde

Question: What about the AUC(0-t) [2] of the same compound?
Answer: 6220 ng·h/mL

Question: And the Activity (Mus musculus [3])?
Answer: Active

Question: What about the Papp [4] of the same compound?
Answer: 6.54 ×10⁻⁶ cm/s

Question: What about the inhibition in vivo at 30 mg/kg (PANC-1 [5]) of the same compound?
Answer: 66.4%

Question: And the Activity (PANC-1 [6])?
Answer: Active

Question: And the solubility [7]?
Answer: 30.2 µg/mL (≈ 44.7 µM)

Question: And the IC50 (HCT-116)?
Answer: 1610 nM

Question: And the concentration at 36 h [8]?
Answer: > 10 ng/mL

Question: What about the logD [9] of the same compound?
Answer: 3.15

Question: What about the Activity (PANC-1 [10]) of the same compound?
Answer: 45.6%

Question: What about the Activity (PANC-1 [11]) of the same compound?
Answer: 9.3%

Question: What about the Activity (PANC-1 [12]) of the same compound?
Answer: 0.8%

Question: And the Activity (PANC-1 [13])?
Answer: Active

Question: And the inhibition (HUVEC [14])?
Answer: Active

Question: And the Cmax [15]?
Answer: 80.6 ng/mL

Question: And the inhibition in vivo at 60 mg/kg (PANC-1 [16])?
Answer: 75.8%

Question: What about the half-life [17] of the same compound?
Answer: 7.68 h

Question: What about the IC50 (MCF7) of the same compound?
Answer: 2390 nM

Question: What about the Activity (PANC-1 [18]) of the same compound?
Answer: 0.45%

Question: And the Activity (Mus musculus [19])?
Answer: Non-Toxic

Question: And the Activity (PANC-1 [20])?
Answer: Active

Question: And the Cmax [21]?
Answer: 549 ng/mL

Question: What about the IC50 (PANC-1 [22]) of the same compound?
Answer: 1070 nM

Question: What about the Activity (PANC-1 [23]) of the same compound?
Answer: 3.55%

Question: And the viability at 1 µM (PANC-1 [24])?
Answer: 50.6%

Question: And the inhibition [25]?
Answer: Dose-dependent effect
